MrgX1 PAM – positive allosteric modulators of MrgX1, primary screen, HEK293 cells, Fluo-4 calcium flux | Mas-related G-protein coupled receptor member X1 (Homo sapiens), Q96LB2 | FDSS; active compounds read high | B-score at 10 µM | 310,000 compounds, 0.63% hits | AID 588675, 2011;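 active means plate-corrected calcium response at least 3 library SD above typical, normal starting fluorescence, not activating the receptor alone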;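 further: compound read alongside a low EC10 to EC30 dose of BAM8-22 agonist; peak minus trough fluorescence over baseline measured at the second addition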
Target sequence (Q96LB2 whole entry, looked up): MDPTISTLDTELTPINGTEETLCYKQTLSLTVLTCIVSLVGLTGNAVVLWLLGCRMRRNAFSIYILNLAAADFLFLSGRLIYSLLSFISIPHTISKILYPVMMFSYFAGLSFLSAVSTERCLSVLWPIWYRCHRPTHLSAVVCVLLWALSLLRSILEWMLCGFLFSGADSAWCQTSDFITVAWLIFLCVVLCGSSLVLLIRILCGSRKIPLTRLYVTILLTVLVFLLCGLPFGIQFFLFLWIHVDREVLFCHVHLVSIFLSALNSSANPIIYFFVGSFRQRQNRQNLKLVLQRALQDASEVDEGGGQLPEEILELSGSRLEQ
MrgX1 agonist – agonists of human MrgX1 receptor, primary screen, HEK293 cells, Fluo-4 calcium flux; AID 588627, 2011; Mas-related G-protein coupled receptor member X1 (Homo sapiens), Q96LB2; B-score at 10 µM; 310,000 compounds, 0.44% hits; Fluo-4 calcium fluorescence, agonist mode; active compounds read high;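 active means calcium response B-score plate-corrected fluorescence ratio at least 3 library SD, with starting fluorescence B-score inside 5 SD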
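Material: HEK293 cells stably expressing human MrgX1 receptor | Quantity: 15,000 cells per well | Times: Cells plated overnight, dye loaded 0.5 h 37 °C, 0.5 h room temperature | Measured by: Kinetic Fluo-4 NW fluorescence of intracellular calcium | Control set: Positive and negative controls per plate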
RGS4 pot – RGS4 potentiators or activators, primary screen, cell-based, HEK293 M3R inducible RGS4, calcium flux; 310,000 compounds, 0.92% hits; B-score at 10 µM; carbachol calcium flux Fluo4; active compounds read low;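 active means B-score of the integrated calcium signal more than 4 SD below the library mean, with starting fluorescence not abnormally high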;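 further: negative B-score means reduced calcium response which marks RGS4 activation or potentiation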
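Assay system: HEK293 FlpIn-TREx cells, stable M3R, doxycycline-inducible RGS4 / Probe or stimulus: carbachol, ECmax concentration / Times: overnight RGS4 induction, 30 min dye load 37 °C, 20 min compound RT / Signal: kinetic calcium fluorescence imaging with Fluo4-AM dye, 2 µM / Measure: Agonist-evoked peak-minus-minimum fluorescence over baseline, integrated ratio, B score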
MrgX1 antag – antagonists of human MrgX1 receptor, primary screen, HEK293 cells, Fluo-4 calcium flux; BAM8-22 antagonism; active compounds read low; 310,000 compounds, 1.3% hits; B-score at 10 µM; Mas-related G-protein coupled receptor member X1 (Homo sapiens), Q96LB2;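 active means calcium-response B-score plate-corrected more than 3 library SD below zero, starting fluorescence within 5 deviations, no agonist response on first addition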;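 further: peak minus trough fluorescence over baseline after final BAM8-22 challenge near maximal dose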
RGS4 block – RGS4 inhibitors, primary screen, cell-based, HEK293 M3R inducible RGS4, calcium flux; Regulator of G-protein signaling 4 (Homo sapiens), P49798; Fluo-4 calcium flux; active compounds read high; triggered by carbachol at its EC20; B-score at 10 µM; 310,000 compounds, 0.45% hits;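 active means B-score, a plate-corrected calcium signal, over three deviations above library mean, with baseline fluorescence within five deviations of library mean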;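 further: RGS4 expression induced by doxycycline in cells with stable M3 receptor; B-score is computed from the integrated fluorescence ratio over baseline after carbachol; higher B-score means a larger calcium signal and so more RGS4 inhibition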
Target sequence (P49798 whole entry, looked up): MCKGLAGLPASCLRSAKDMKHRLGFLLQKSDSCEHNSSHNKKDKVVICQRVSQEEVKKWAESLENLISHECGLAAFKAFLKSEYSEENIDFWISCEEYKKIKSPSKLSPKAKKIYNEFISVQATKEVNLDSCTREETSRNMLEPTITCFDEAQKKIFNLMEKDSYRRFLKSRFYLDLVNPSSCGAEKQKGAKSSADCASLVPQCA
MrgX1 antag conf – MrgX1 receptor antagonists, duplicate retest, confirmation, HEK293 cells, Fluo-4 calcium flux; shares compounds with MrgX1 antag; BAM8-22 calcium flux; active compounds read low; remaining BAM8-22 calcium response % of control (active compounds read low), % at 10 µM; 2,300 compounds, 19% hits;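 active means remaining agonist calcium response no higher than 100% minus 3 SD of agonist-only control wells, with starting fluorescence near control levels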;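 further: agonist BAM8-22 given at a near maximal EC90 to ECmax level; peak minus minimum fluorescence divided by baseline after agonist addition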
HEK293 Ca flux – nonspecific calcium signal in parental HEK293, confirmation, counter-screen for MrgX1 antagonist project, parental HEK293 cells, Fluo-4 calcium flux | shares compounds with MrgX1 antag | Fluo-4 calcium fluorescence, FDSS | fluorescence ratio F(max-min)/F0 at 10 µM | 4,000 compounds, 2% hits;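 active means duplicate-averaged calcium fluorescence ratio at least three times the standard deviation of buffer wells, a nonspecific response in parental cells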
HEK293 Ca counter – calcium response in parental HEK293 cells, primary screen, counter-screen for MrgX1 allosteric activator project, cell-based, Fluo-4 calcium flux, duplicate. shares compounds with MrgX1 antag. Fluo-4 fluorescence ratio; active compounds read high. fluorescence ratio F(max-min)/F0 at 10 µM. 4,000 compounds, 0.4% hits;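 active means calcium fluorescence ratio, averaged over duplicates, at least 3 SD of the buffer-well ratio, meaning a nonspecific response in receptor-free cells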;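 further: untransfected parental HEK293 lacking MrgX1 used as counterscreen for MrgX1 allosteric activators; fluorescence change taken during the second addition on a kinetic imager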
HEK293 Ca cntr2 – calcium response in parental HEK293 cells, primary screen, counter-screen for MrgX1 agonist project, cell-based, Fluo-4 calcium flux, duplicate, agonist mode. fluorescence ratio F(max-min)/F0 at 10 µM. 4,000 compounds, 8.7% hits. AID 624115, 2012. Fluo-4 calcium fluorescence (FDSS); active compounds read high. shares compounds with MrgX1 antag;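 active means calcium fluorescence ratio at least three times the spread of buffer wells, meaning a non-specific response in parental cells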
* hit, by the source's call; i = inactive; . = not tested or not shown. Most compounds without a hit are left out; they make up all but 3.5% or so of the library.

SMILES | MrgX1 PAM | MrgX1 agonist | RGS4 pot | MrgX1 antag | RGS4 block | MrgX1 antag conf | HEK293 Ca flux | HEK293 Ca counter | HEK293 Ca cntr2
CCOC(=O)N1CCC(NC(=O)CS(=O)(=O)Cc2nc(-c3ccccc3C)oc2C)CC1 | i | i | i | -5.3* | i | i | i | i | i
CC(=O)Nc1ccc(S(=O)(=O)NCC2CCC(C(=O)NC(C)c3ccccc3)CC2)cc1 (centres undefined) | i | i | i | -6* | i | i | i | i | i
COc1cc2c(cc1OC)C(C)N(C(=O)c1cc(C)on1)CC2 (centres undefined) | i | i | i | -6.3* | i | 85%* | i | i | i
O=C(COC(=O)c1ccc(-c2ccc([N+](=O)[O-])cc2)o1)NC(=O)NC12CC3CC(CC(C3)C1)C2 | i | i | i | i | i | . | . | . | .
CC(=O)c1cccc(-n2nnnc2SCC(=O)Nc2cc(C)on2)c1 | i | i | i | i | i | . | . | . | .
O=C(CSc1ncnc2c1cnn2-c1ccccc1)NC1CCCC1 | i | i | i | i | i | . | . | . | .
NS(=O)(=O)c1ccc(NC(=S)NCCc2ccccc2)cc1 | i | i | i | i | i | . | . | . | .
Cc1nn(C(C)C(=O)NC2CCCCC2)c(=O)c2nn(-c3ccccc3)c(C)c12 (centres undefined) | i | i | i | i | i | . | . | . | .
Cc1ccc(Nc2nc(C(=O)N3CCC(C(=O)N4CCN(C)CC4)CC3)cs2)cc1 | i | i | i | -8.2* | i | i | i | i | i
COCCCNC(=O)c1cccc(NC(=O)c2ccccc2)c1 | i | i | i | -5.6* | i | 83%* | i | i | i
CCC(C)NC(=O)C1c2ccccc2C(=O)N(c2ccc(OC)cc2)C1c1ccc(OC)cc1 (centres undefined) | i | i | i | -6.5* | i | i | i | i | i
CCOC(=O)CSc1ncnc2c1c(-c1ccccc1)cn2-c1ccc(OC)cc1 | i | i | i | -5.8* | i | 71%* | i | i | i
COCCN(C(=O)C1CC1)c1nnc(-c2cccc(C)c2)s1 | i | i | i | -5.4* | i | i | i | i | i
Cc1cccc(-c2nc(CSc3nc4c(c(=O)[nH]3)CCC4)c(C)o2)c1 | i | i | i | -8.4* | i | 82%* | i | i | i
COc1ccc(-n2c(SCC(=O)NCC3CCCO3)nc3c([nH]c4ccccc43)c2=O)cc1 (centres undefined) | i | i | i | i | i | . | . | . | .
Clc1ccccc1Cn1nnc2c(Nc3ccccc3)ncnc21 | i | i | i | i | i | . | . | . | .
Cc1c(CCOC(=O)C23CC4CC(CC(C)(C4)C2)C3)sc[n+]1Cc1ccccc1 | i | i | i | i | i | . | . | . | .
O=[N+]([O-])c1ccc(N2N=C(c3ccccc3)CC2c2ccccc2O)cc1 (centres undefined) | i | i | -9.3* | -16* | i | i | 0.56* | i | i
CN(C)C1=NC[C@H](Cc2ccccc2)N1CCCC1CCCC1 | i | i | . | -5.6* | . | i | i | i | i
CC1CCC2(CC1)NC(=O)N(CC(=O)Nc1ccc(N3CCOCC3)cc1)C2=O (centres undefined) | i | i | i | -4.7* | i | 84%* | i | i | i
O=C(O)c1cccnc1Br | i | i | i | i | i | . | . | . | .
COc1cc2c(cc1OC)CN(c1ncccc1[N+](=O)[O-])CC2 | i | i | i | i | i | . | . | . | .
O=C(CCNC(=O)c1ccc(Br)cc1)NCc1ccncc1 | i | i | i | -6.1* | i | i | i | i | i
CN1CCOCCOCCN(C)C1=O | i | i | i | -4.6* | i | i | i | i | i
CCC(C)c1ccccc1NC(=O)COC(=O)c1ccc2[nH]c3c(c2c1)CCCC3 (centres undefined) | i | i | i | -7.4* | i | i | i | i | i
SMILES | MrgX1 PAM | MrgX1 agonist | RGS4 pot | MrgX1 antag | RGS4 block | MrgX1 antag conf | HEK293 Ca flux | HEK293 Ca counter | HEK293 Ca cntr2
Cn1cccc1/C=N/n1c(-c2ccc(Cl)cc2)n[nH]c1=S | i | i | i | i | i | . | . | . | .
Cc1ccc(CN2CC(C(=O)N3CCN(c4ccccc4O)CC3)CC2=O)cc1 (centres undefined) | i | i | i | i | i | . | . | . | .
COc1ccc(COC(=O)C2=C(C)NC(=O)NC2c2ccccc2)cc1 (centres undefined) | i | i | i | i | i | . | . | . | .
COCCN1C(=O)C(=O)/C(=C(/O)c2ccc(C)cc2)C1c1ccccn1 (centres undefined) | i | i | i | -7.7* | i | i | i | i | i
CC(C)(C)n1nnnc1C(c1cc2cc3c(cc2[nH]c1=O)OCO3)N1CCN(c2ccccc2)CC1 (centres undefined) | i | i | i | -7* | i | i | i | i | i
CCn1c(=O)n(CC)c2cc(S(=O)(=O)N3CCC(c4ccccc4)CC3)ccc21 | i | i | i | -7.1* | i | i | i | i | i
O=C(COC(=O)c1ccc2[nH]c3c(c2c1)CCCC3)Nc1ccccc1Cl | i | i | i | i | i | . | . | . | .
COCCN(Cc1cccs1)S(=O)(=O)c1ccc(-c2ccc(=O)[nH]n2)s1 | i | i | i | i | i | . | . | . | .
O=C(Cn1c(C(F)(F)F)nc2ccccc21)Nc1ccccc1C(=O)O | i | i | i | -5.8* | i | i | i | i | i

Screening data deposited in PubChem by Johns Hopkins Ion Channel Center.
